Results taken from PubChem BioAssay AID463172 (The Scripps Research Institute Molecular Screening Center, 2010).

System: HEK293T RORa/G6PC promoter luciferase, 20 h
Experiment: G6PC promoter luciferase repression, IC50 – cell-based, luminescence, dose response, counter-screen for RORA inverse agonist project, late-stage follow-up (AID 463172)
Method in brief: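 Assay system – HEK293T cells transfected with full-length RORa, SRC-2 coactivator, G6PC promoter-luciferase · Timing – 20 h compound exposure after 24 h bulk transfection · Detection – luciferase luminescence · Benchmarks – DMSO vehicle-treated cells as normalization reference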

Compound `O=S(=O)(Nc1ccc(C(O)(C(F)(F)F)C(F)(F)F)cc1)c1cccs1` has an IC50 of 1.4 µM.
